TAAR1 antag = human TAAR1 antagonists, primary screen, Fluo-8 calcium fluorescence, CHO RD-HGA16 cells; Trace amine-associated receptor 1 (Homo sapiens), Q96RJ0; AID 624466, 2012; 360,000 compounds, 1.5% hits; inhibition, % at 3 µM; antagonist;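 active = inhibition above a per-plate cutoff, the mean inhibition of test compounds on that plate plus 3 SD, cut at about 49% in these data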;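 note: 0% = DMSO plus EC80 beta-PEA response and 100% = DMSO alone without agonist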
Target sequence (Q96RJ0 whole entry, looked up): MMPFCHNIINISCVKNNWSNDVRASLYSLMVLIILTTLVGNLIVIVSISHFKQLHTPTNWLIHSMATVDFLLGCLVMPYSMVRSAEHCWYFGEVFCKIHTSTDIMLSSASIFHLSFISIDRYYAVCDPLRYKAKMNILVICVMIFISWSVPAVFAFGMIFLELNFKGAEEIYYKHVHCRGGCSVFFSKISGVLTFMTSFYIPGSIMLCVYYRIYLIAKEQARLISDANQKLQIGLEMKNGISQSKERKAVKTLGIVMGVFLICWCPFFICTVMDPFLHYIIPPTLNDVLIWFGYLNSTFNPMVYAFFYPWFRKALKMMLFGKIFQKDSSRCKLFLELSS
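Assay system: RD-HGA16 CHO cells with stable hTAAR1 and Gα16 / Reagent: EC80 β-phenethylamine stimulus / Doses: 3 µM, single point / Timing: dye loading 75 min at 37 °C, then 30 min room temperature / Measured by: Fluo-8 intracellular calcium dye fluorescence, real-time kinetic reads / Controls: vehicle wells and EC80 agonist wells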
GPR7 antagonist = GPR7 receptor antagonists, primary screen, cell-based, fluorescence, single concentration; GPR7-expressing cells, fluorescence antagonist assay; 290,000 compounds, 1.1% hits; inhibition, % at 4.4 µM; Neuropeptides B/W receptor type 1 (Homo sapiens), P48145; in the data active = inhibition above about 16%, passing the limit was not always enough;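 note: cells stimulated with the agonist NPW; 0% = agonist with vehicle and 100% = vehicle without agonist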
Target sequence (P48145 whole entry, looked up): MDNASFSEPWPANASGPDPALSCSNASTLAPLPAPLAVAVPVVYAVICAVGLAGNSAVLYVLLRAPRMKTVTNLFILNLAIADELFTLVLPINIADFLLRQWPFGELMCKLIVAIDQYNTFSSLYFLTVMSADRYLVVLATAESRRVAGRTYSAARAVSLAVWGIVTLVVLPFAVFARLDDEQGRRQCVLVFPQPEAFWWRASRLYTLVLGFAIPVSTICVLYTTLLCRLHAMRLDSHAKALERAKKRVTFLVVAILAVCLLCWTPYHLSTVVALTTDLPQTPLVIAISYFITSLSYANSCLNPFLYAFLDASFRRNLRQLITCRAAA
TRPML3 agonist = human TRPML3 channel agonists, primary screen, cell-based, HEK293 TRPML3-YFP, Fluo-8 calcium fluorescence, 3 µM; activation, % at 3 µM; 220,000 compounds, 0.29% hits; 100% = the carbachol control signal;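 active = activation above its plate's cutoff, the mean activation of the plate's test wells plus 3 SD, cut at about 12% in these data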;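 note: 0% = DMSO only wells and 100% = carbachol wells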
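Test system: TRPML3-YFP stable HEK293 cells. Doses: single point at 3 µM. Incubation: dye loading 1 h 37 °C then 30 min ambient, 125 s read. Signal: Fluo-8 calcium dye fluorescence, ex 470-495, em 515-575 nm. Measure: percent activation from peak-to-basal fluorescence ratio, scaled between DMSO and carbachol.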
TRPN1 ag = zebrafish TRPN1 channel agonists, primary screen, cell-based, HEK293, calcium fluorescence. transient receptor potential cation channel N1 (TRPN1/NompC), Danio rerio. 220,000 compounds, 0.18% hits. HEK293 zebrafish TRPN1-YFP, Fluo-8 calcium fluorescence; 100% = response to 87 µM carbachol. activation, % at 3 µM;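 active = activation above its plate's cutoff, the mean activation of test wells on that plate plus 3 SD, cut at about 19% in these data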;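 note: 0% = DMSO alone and 100% = 87 µM carbachol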
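Material – zebrafish TRPN1-YFP in HEK293 cells · Doses – 3 µM single point · Schedule – dye 1 h 37 °C plus 30 min RT · Signal – Fluo-8 calcium fluorescence, excitation 470-495 nm, emission 515-575 nm · Read-out – % activation versus carbachol response · Control set – carbachol high, DMSO low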
LANA-H2A inh = blockers of LANA interaction with H2A/H2B – biochemical, FP readout, HTS, primary screen. Protein LANA1 (Human herpesvirus 8 type P (isolate GK18)), Q9QR71. cell-free LANA-H2A/H2B peptide, fluorescence polarization. inhibition, % (no concentration beside the values). 320,000 compounds, 0.6% hits; in the data active = inhibition mostly above about 10%, no sharp cut-off; inactive = mostly below about 6.7%
TAAR1 ag = human TAAR1 agonists, primary screen, Fluo-8 calcium fluorescence, CHO RD-HGA16 cells; activation, % at 3 µM; vehicle wells 0%, saturating PEA agonist 100%; AID 624467, 2012; 360,000 compounds, 0.99% hits; Trace amine-associated receptor 1 (Homo sapiens), Q96RJ0;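 active = activation above the mean activation of all test compounds in the run plus 3 SD, cut at about 38% in these data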
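Test system: RD-HGA16 (CHO) cells co-expressing Gα16 and hTAAR1 / Benchmarks: DMSO vehicle as 0%, PEA at EC100 as 100% / Repeats: no replicates (n 1) / Measure: % activation from peak over basal fluorescence ratio, DMSO-to-PEA scaled / Timing: 17-24 h plating, Fluo-8 75 min 37 °C, 30 min RT / Technique: kinetic Fluo-8 calcium fluorescence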
* hit, by the source's call; . = no result given; + = active, no number. Most compounds without a hit are left out; they make up all but 3.4% or so of the library.

SMILES | TAAR1 antag | GPR7 antagonist | TRPML3 agonist | TRPN1 ag | LANA-H2A inh | TAAR1 ag
O=C(Nc1ccc(Oc2ccccc2)cc1)c1csc([C@H]2C[C@H](O)[C@@H](CO)O2)n1 | 68* | . | . | . | . | 13
CCC(C)NC(=O)c1ccccc1NC(=O)Nc1ccccc1 (stereo not given) | 6 | -2 | 0 | -1 | 16* | 2
CCOC(=O)[C@]12CCCC=C1N(Cc1ccco1)C(=O)[C@H](CC(=O)NCc1cccc3ccccc13)C2 | 50* | . | . | . | . | 3
COc1ccc(C(=O)NCC(c2ccco2)N2CCc3ccccc3C2)cc1 (stereo not given) | 6 | . | . | . | -1 | 40*
O=C(NCCc1ccc(Cl)cc1)Nc1ccc(Cl)cc1 | 30 | -11 | 1 | 0 | 3 | 42*
CCOc1ccc2c(c1)C(C)=CC(C)(C)N2S(=O)(=O)c1ccc(NC(C)=O)cc1 | 6 | 16 | . | . | -3 | 8
CC(=O)Nc1ccc(S(=O)(=O)NCC2CCN(C(=O)C(=O)c3cccs3)CC2)cc1 | -7 | . | . | . | . | 4
COc1ccc(C(=O)C(=O)N2CCN(c3ccccc3F)CC2)cc1 | 1 | . | . | . | . | -1
CCOC(=O)c1nnn(-c2nonc2N)c1CN1CCc2ccccc2C1 | 7 | -3 | 2 | 1 | -2 | 40*
COC(=O)c1ccccc1NC(=O)NCc1ccncc1 | 5 | 1 | 0 | 0 | 35* | 1
COc1ccc(NS(=O)(=O)c2ccc(NC(=O)Cc3cccs3)cc2)cc1 | 15 | 4 | 2 | 7 | 0 | 41*
Cc1ccc(N=Nc2ccc(O)c3ncccc23)cc1C | 11 | -1 | 1 | 3 | -12 | 2
CC(=O)Oc1cccc(NC(=O)c2cccc(C(=O)Nc3cccc(OC(C)=O)c3)c2)c1 | 69* | 10 | . | . | 1 | 9
Cc1cccc(C)c1NC(=O)CN(C)C(C)C(=O)NCC(=O)Nc1ccc(F)c(F)c1F (stereo not given) | 7 | . | . | . | 187* | 12
O=C(NCCCCC(NC(=O)c1ccccc1)C(=O)O)OCc1ccccc1 (stereo not given) | 5 | . | . | . | . | 1
CCOc1cc(CNCC(C)C)cc(Cl)c1OCc1ccccc1 | -18 | 9 | 0 | -1 | 1 | 16
CCOc1ccccc1N(CC(=O)NCCSCc1ccco1)S(=O)(=O)c1ccccc1 | 50* | 11 | . | . | -1 | 0
O=[N+]([O-])c1ccc(C2=NN(c3ccccc3)C(c3ccco3)C2)cc1 (stereo not given) | 61* | 24* | 12* | 24* | . | 89*
CC1CC(O)C2C3(C)CCCC2(COC3=O)C12CCC1(CCOC1=O)O2 (stereo not given) | -14 | . | . | . | . | 1
CCOc1cc(/C=C2\SC(=S)N(NS(=O)(=O)c3ccc(C)cc3)C2=O)ccc1O | 44 | . | . | . | -9 | 18
O=C(CC1C(=O)NCCN1Cc1cccc(F)c1)NCCCN1CCCC1=O (stereo not given) | 15 | 0 | . | . | 15* | 1
CCCN1CCCCC(NC(=O)c2ccc(-c3ccccc3)cc2)C1=O (stereo not given) | -1 | . | . | . | . | 0
c1csc(CNc2nc(NCC3CCCCC3)c3sccc3n2)c1 | 61* | . | . | . | . | 43*
C=CC[C@H](CC(=O)N(CCO)Cc1ccccc1)C(=O)N[C@H](COC(=O)[C@@H](CC=C)Cc1ccc(F)cc1)Cc1ccccc1 | 52* | . | . | . | -1 | 8
COC(=O)CC1=C(C(=O)OC)[C@@H](c2ccccc2[N+](=O)[O-])C(C#N)=C(N)O1 | 12 | -3 | 1 | 2 | 1 | 0
SMILES | TAAR1 antag | GPR7 antagonist | TRPML3 agonist | TRPN1 ag | LANA-H2A inh | TAAR1 ag
O=C(COc1ccccc1)NCC(c1ccco1)N1CCCCC1 (stereo not given) | -7 | . | . | . | 1 | 1
COc1ccc(C(=O)N2CCN(c3ccc(C)cc3)CC2)cc1OC | -4 | 16* | 0 | 2 | 8 | 0
CC(=O)c1c(C)[nH]c(C(=O)OCC(=O)Nc2cccc(S(=O)(=O)N3CCCC3)c2)c1C | 50* | 3 | 1 | 2 | -3 | 15
CCCC(=O)NC(=S)Nc1cccc(NC(=O)c2ccc(Cl)cc2Cl)c1 | 56* | -8 | 1 | 0 | 1 | 11
Cc1cccc(OCc2n(CC(=O)OC3CC(C)CCC3C(C)C)c3ccccc3[n+]2C)c1 (stereo not given) | . | 61* | 0 | -2 | 0 | .
Cc1cc(C)c2c(CC(=O)NC3CCS(=O)(=O)C3)coc2c1 (stereo not given) | -15 | -8 | . | . | 1 | 0
O=[N+]([O-])c1ccc(NCCCc2ccccc2)cc1 | 52* | . | . | . | . | -1
COC(=O)c1ccsc1NS(C)(=O)=O | -4 | . | . | . | . | 2
Cc1nn(CC(C)C)c(Cl)c1C(=O)N(C)CC(=O)Nc1ccc(Cl)cc1 | -1 | . | . | . | . | 3
O=C(N/N=C1\C(=O)c2cccc3cccc1c23)c1ccc(O)cc1 | 6 | -8 | 1 | 0 | + | 0
CC(C)(C)c1ccccc1NC(=O)Nc1nc(C(N)c2ccccc2Cl)cs1 (stereo not given) | 2 | . | . | . | . | 44*
O=S(=O)(c1cnc[nH]1)N1CCN(c2ccc(F)cc2)CC1 | -8 | 2 | 0 | 0 | 111* | -2
CN=c1scc(-c2ccc([N+](=O)[O-])cc2)n1/N=C/c1ccco1 | -23 | -3 | 0 | -2 | 1 | 0
O=C(Nc1ccc(-c2csc(Nc3ccccc3)n2)cc1)c1cccc(C(F)(F)F)c1 | 52* | . | . | . | 1 | 5
CC1=C(C(=O)OCCCBr)C(c2ccc3c(c2)OCO3)NC(=O)N1 (stereo not given) | . | -6 | . | . | 4 | .
CCOC(=O)C1CCCN(C(=O)c2cccc(Cl)c2)CC1 (stereo not given) | 17 | . | . | . | . | 0
O=C(Nc1cccc(S(=O)(=O)N2CCOCC2)c1)c1ccc2c(=O)n3c(nc2c1)CCCCC3 | 51* | 1 | 2 | 6 | -1 | 16
CC(=O)O[C@H]1C[C@@H](n2cnc3c(Cl)ncnc32)[C@@H]2OC(C)(C)O[C@@H]21 | -9 | . | . | . | . | 2
CN1CCN(c2ccccc2NC(=O)COc2ccc(Cl)cc2)CC1 | -3 | 10 | . | . | 1 | 1
C=CCN=C1NC(CCc2ccccc2)C(C(=O)OC)=C(C)N1C (stereo not given) | -12 | . | . | . | . | 1
Cc1noc(C)c1CSCC(=O)Oc1ccc(N(C)S(=O)(=O)c2ccc(Cl)cc2)cc1 | 53* | . | . | . | -3 | 5

From PubChem
